Test results taken from article PMC9256809 (Molecular Cancer Therapeutics, 2022).
Values belong to the molecule of their own block, whether it stands above or below them.

What was measured:
[1] = system: Ba/F3 cells FLT3- ITD; assay: Antiproliferative assay in Ba/F3 cells transfected with FLT3 variants; format: cell-based, mouse; conditions: for IC50: Mus musculus, BaF3
[2] = system: Ba/F3 cells FLT3 D835Y; assay: as above; format: cell-based; conditions: Mus musculus, BaF3
[3] = system: Ba/F3 cells FLT3-ITD + D835Y; assay: as above; format: cell-based; conditions: Mus musculus, BaF3
[4] = system: Ba/F3 cells FLT3-ITD + F691L; assay: as above; format: cell-based; conditions: Mus musculus, BaF3
[5] = system: relapsed or refractory FLT3-mutated AML; conditions: FLT3 inhibitor-naïve patients with relapsed or refractory FLT3-mutated AML; cited from earlier work
[6] = biological target: FLT3-ITD (Homo sapiens, UniProt P36888); assay: RBC enzymatic assay, ATP at Km; format: biochemical
FLT3-ITD, sequence (P36888 564-993, change not shown): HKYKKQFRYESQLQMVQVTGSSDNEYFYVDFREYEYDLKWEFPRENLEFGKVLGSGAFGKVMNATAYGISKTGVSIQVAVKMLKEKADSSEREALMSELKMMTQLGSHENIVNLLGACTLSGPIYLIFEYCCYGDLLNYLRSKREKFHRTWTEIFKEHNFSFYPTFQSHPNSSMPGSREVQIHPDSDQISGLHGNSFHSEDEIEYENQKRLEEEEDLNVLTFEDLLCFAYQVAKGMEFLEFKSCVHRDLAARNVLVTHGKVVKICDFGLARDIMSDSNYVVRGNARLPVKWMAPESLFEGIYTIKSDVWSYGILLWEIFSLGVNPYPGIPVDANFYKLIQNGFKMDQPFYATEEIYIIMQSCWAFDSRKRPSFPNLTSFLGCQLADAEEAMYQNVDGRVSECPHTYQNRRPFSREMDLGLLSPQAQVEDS
How it was run: (§1)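 Recombinant kinases were assayed with ATP at each kinase's Km, and IC50 values were determined.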

[7] = biological target: TEC (Homo sapiens, UniProt P42680); assay: RBC enzymatic assay, ATP at Km; format: biochemical
TEC, sequence (P42680 whole entry): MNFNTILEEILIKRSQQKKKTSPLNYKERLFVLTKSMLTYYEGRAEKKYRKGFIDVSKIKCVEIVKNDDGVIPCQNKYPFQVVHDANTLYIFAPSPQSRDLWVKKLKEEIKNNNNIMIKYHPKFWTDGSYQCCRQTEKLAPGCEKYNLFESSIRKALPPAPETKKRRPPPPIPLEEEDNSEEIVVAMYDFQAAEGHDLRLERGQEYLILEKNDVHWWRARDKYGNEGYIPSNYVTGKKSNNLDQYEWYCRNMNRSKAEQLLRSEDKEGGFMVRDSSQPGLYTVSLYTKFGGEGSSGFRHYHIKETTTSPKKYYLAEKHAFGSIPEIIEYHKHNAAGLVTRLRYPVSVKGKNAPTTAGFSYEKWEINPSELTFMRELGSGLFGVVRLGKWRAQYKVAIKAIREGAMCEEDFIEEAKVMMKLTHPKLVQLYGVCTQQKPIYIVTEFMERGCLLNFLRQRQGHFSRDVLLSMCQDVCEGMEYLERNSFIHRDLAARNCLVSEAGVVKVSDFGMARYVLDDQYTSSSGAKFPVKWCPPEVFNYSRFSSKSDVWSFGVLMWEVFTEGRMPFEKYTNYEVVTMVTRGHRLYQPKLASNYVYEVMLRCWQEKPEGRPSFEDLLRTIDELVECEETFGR
How it was run: as §1

[8] = biological target: ERBB (Homo sapiens, UniProt P04626); assay: RBC enzymatic assay, ATP at Km; format: biochemical
ERBB, sequence (P04626 23-1255): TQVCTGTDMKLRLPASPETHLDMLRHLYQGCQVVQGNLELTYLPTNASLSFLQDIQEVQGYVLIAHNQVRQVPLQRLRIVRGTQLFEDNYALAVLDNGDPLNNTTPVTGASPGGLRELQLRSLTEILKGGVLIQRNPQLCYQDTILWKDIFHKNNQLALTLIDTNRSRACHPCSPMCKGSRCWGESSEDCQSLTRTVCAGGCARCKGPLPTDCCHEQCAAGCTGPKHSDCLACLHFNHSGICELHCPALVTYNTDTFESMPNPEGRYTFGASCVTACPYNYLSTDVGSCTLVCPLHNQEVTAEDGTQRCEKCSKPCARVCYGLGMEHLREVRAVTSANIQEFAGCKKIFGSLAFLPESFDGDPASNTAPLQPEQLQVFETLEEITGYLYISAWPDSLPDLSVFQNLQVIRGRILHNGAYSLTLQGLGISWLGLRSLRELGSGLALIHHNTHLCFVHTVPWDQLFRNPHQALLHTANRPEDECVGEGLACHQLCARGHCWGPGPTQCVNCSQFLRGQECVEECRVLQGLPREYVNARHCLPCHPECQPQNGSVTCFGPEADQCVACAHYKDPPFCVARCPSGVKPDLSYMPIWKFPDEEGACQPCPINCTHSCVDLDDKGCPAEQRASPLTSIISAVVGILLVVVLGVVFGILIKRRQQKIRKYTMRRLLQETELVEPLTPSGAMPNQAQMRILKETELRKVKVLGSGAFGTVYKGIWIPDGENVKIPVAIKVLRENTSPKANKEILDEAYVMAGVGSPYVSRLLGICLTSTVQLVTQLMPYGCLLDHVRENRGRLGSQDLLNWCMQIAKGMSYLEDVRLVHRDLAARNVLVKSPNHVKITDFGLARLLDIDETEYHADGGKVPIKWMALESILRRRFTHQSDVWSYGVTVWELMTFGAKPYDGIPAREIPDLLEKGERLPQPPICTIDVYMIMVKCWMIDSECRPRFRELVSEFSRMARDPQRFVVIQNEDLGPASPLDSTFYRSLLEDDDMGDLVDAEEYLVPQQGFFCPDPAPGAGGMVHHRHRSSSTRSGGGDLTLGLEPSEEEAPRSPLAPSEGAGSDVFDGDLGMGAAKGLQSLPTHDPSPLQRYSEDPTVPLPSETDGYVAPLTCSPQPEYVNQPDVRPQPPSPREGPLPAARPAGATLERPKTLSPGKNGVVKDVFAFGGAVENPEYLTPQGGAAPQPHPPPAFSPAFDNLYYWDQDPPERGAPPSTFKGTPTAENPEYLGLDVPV
How it was run: as §1

[9] = biological target: FLT3– ITD (Homo sapiens, UniProt P36888, ITD); assay: DiscoverX KINOMEscan competition binding
FLT3– ITD, sequence (P36888 564-993, stated change not applied): as the sequence (P36888 564-993, change not shown) above

[10] = biological target: FLT3 D833Q (TKD) (Homo sapiens, UniProt P36888); assay: DiscoverX KINOMEscan competition binding
FLT3 D833Q (TKD), sequence (P36888 610-943, stated change not applied): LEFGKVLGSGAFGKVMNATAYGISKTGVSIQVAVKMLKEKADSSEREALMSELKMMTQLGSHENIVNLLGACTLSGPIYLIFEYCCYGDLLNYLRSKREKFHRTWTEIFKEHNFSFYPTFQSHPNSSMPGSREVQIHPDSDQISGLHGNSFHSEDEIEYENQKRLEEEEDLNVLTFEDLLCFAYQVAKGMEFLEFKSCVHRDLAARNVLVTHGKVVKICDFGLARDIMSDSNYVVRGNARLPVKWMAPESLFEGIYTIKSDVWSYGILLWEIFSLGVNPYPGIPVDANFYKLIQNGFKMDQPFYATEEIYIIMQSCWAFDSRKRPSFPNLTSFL

[11] = biological target: FLT3 ITD/F691L (Homo sapiens, UniProt P36888, F691L/ITD); assay: DiscoverX KINOMEscan competition binding
FLT3 ITD/F691L, sequence (P36888 564-993 F691L): as the sequence (P36888 564-993, change not shown) above, with F128L counted along it

[12] = system: EOL-1; assay: Antiproliferative assay; format: cell-based; conditions: Homo sapiens, EOL1, 72 h, read-out: Mean IC50
How it was run: (§2)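 Human AML lines from ATCC or DSMZ, STR-authenticated, mycoplasma-tested every 2 months and grown in source-recommended medium. Cells were exposed in four replicates to increasing concentrations of test compound for 72 h. Proliferation was read with the CellTiter 96 AQueous One (MTS) reagent.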

[13] = system: MOLM-13; assay: Antiproliferative assay; format: cell-based; conditions: Homo sapiens, MOLM-13, 72 h, read-out: Mean IC50
How it was run: as §2

[14] = system: THP-1; assay: Antiproliferative assay; format: cell-based; conditions: Homo sapiens, THP-1, 72 h, read-out: Mean IC50
How it was run: as §2

[15] = system: HEL92.1.7; assay: Antiproliferative assay; format: cell-based; conditions: Homo sapiens, HEL 92.1.7, 72 h, read-out: Mean IC50
How it was run: as §2

[16] = system: primary mononuclear cells from patients with AML; assay: Ex vivo cell viability assay; format: cell-based; conditions: Homo sapiens, read-out: median IC50, 186 primary samples from patients with AML
[17] = system: samples from patients with MDS/MPN; assay: Ex vivo cell viability assay; format: cell-based; conditions: Homo sapiens, read-out: median IC50
How it was run: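 Freshly isolated patient mononuclear cells (peripheral blood or bone marrow) were plated at 10,000 cells/well. They were given a seven-point, 3-fold dilution series from 10 to 0.0137 µmol/L, made from DMSO stocks, and incubated 3 days. Growth was read by MTS; absorbance was background-subtracted and normalised to untreated wells. IC50 was obtained per sample and the median taken.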

[18] = system: MV4–11 FLT3-ITD xenograft; assay: MV4–11 subcutaneous xenograft study; format: in vivo, BALB/c nu/nu mice
[19] = 28-day GLP repeat-dose toxicology study; format: in vivo; conditions: dogs, up to highest dose tested of 600 mg/kg orally
[20] = biological target: hERG potassium ion channel (Homo sapiens, UniProt Q12809); assay: hERG inhibition
[21] = Cardiovascular study in dogs; format: in vivo
[22] = biological target: CYP3A4 (Homo sapiens, UniProt P08684); assay: Metabolism studies; format: in vitro ADME
CYP3A4, sequence (P08684 whole entry): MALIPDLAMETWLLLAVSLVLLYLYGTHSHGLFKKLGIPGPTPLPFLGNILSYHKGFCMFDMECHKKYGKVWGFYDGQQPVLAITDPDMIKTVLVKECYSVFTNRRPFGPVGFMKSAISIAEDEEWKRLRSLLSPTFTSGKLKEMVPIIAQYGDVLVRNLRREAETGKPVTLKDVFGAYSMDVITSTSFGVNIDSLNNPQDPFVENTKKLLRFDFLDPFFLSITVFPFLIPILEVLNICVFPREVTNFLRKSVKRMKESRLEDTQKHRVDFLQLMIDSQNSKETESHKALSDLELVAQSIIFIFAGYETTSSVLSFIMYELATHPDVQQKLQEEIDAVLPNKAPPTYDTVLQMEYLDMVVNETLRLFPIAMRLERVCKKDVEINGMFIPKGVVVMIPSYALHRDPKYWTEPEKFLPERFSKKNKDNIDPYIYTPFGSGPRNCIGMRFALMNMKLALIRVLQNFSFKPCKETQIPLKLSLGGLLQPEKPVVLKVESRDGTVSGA

[23] = biological target: CYP3A5 (Homo sapiens, UniProt P20815); assay: Metabolism studies; format: in vitro ADME
CYP3A5, sequence (P20815 whole entry): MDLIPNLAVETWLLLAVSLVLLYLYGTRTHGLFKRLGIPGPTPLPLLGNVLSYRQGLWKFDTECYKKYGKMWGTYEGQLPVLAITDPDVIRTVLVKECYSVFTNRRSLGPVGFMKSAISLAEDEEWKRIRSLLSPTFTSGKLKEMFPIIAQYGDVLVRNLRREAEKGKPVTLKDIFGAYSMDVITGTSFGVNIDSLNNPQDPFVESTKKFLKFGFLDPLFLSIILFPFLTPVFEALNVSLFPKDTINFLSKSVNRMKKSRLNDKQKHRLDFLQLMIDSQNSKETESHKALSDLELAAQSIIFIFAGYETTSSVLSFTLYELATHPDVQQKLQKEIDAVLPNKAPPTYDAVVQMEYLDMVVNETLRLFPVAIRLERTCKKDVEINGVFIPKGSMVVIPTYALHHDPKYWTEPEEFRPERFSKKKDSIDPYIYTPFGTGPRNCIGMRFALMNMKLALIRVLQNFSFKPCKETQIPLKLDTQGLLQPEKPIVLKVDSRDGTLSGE

[24] = system: FLT3-mutant AML cell lines and the PDGFR-α mutant EOL-1 cell line; assay: Apoptosis by PARP cleavage; format: cell-based, human; conditions: all 3 FLT3-mutant AML cell lines and EOL-1
How it was run: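 Cells were treated with DMSO vehicle or test compound for 1 or 24 h, then lysed. Apoptosis was assessed by Western blot for PARP cleavage.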

[25] = system: phosphorylation of FLT3; assay: Western blot analysis of kinase inhibition; format: cell-based; conditions: Fig. 2B
How it was run: (§3)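 Cells were exposed to vehicle DMSO or a concentration range of test compound for 1 or 24 h, then lysed. Blots were probed for total and phosphorylated FLT3 (pY589/591), STAT5 (pY694) and ERK1/2 (pT202/204). Images are representative of 3 biological repeats.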

[26] = system: phosphorylation of STAT5; assay: Western blot analysis of kinase inhibition; format: cell-based; conditions: Fig. 2B
How it was run: as §3

[27] = system: phosphorylation of ERK1/2; assay: Western blot analysis of kinase inhibition; format: cell-based; conditions: Fig. 2B
How it was run: as §3

[28] = Phase I trial tolerability; format: in vivo, patients with AML and MDS/MPN; conditions: doses that yield plasma concentrations up to 1 μmol/L
[29] = biological target: FLT3 (Homo sapiens, UniProt P36888); assay: Plasma inhibition assay; conditions: phase I doses yielding plasma concentrations up to 1 μmol/L
FLT3, sequence (P36888 27-993): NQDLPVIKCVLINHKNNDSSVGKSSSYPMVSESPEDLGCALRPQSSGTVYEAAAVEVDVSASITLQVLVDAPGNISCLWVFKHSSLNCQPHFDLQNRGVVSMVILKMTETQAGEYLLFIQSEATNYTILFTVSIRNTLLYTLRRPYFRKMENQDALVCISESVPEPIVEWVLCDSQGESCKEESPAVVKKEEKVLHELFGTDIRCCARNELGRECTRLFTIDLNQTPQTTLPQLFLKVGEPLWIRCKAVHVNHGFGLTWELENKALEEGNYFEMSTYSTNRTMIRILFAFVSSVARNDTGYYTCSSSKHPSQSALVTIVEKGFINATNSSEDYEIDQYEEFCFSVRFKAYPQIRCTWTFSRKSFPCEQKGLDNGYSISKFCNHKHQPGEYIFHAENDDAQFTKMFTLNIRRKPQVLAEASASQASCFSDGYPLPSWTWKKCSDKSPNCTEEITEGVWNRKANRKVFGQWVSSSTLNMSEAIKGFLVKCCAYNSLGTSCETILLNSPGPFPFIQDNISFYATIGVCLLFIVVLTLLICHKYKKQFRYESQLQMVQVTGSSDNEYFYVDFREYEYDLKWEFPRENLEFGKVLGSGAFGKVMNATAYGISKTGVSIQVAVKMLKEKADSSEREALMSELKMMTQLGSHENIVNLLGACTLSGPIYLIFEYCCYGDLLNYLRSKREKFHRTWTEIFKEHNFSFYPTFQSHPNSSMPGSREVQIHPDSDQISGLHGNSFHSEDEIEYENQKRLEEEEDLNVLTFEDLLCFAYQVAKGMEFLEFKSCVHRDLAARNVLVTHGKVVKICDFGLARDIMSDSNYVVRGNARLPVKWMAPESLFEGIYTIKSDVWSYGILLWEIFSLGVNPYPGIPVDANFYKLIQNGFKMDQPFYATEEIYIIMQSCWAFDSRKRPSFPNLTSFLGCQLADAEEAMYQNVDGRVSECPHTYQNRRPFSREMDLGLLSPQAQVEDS

IC50 [1]: 38 ± 8 nM
IC50 [2]: 831 ± 195 nM
IC50 [3]: 37 ± 13 nM
IC50 [4]: 286 ± 9 nM
SMILES: CC1(COc2ccc3c(c2)ncn3-c2ccc3cccc(N4CCC(N)CC4)c3n2)COC1 [Crenolanib, crenolanib]

SMILES: CCc1nc(C(N)=O)c(Nc2ccc(N3CCC(N4CCN(C)CC4)CC3)c(OC)c2)nc1NC1CCOCC1 [Gilteritinib, gilteritinib]
IC50 [1]: 28 ± 2 nM
IC50 [2]: 521 ± 68 nM
IC50 [3]: 9 ± 5 nM
IC50 [4]: 96 ± 6 nM
event-free survival [5]: 2.8 months
response rate [5]: 34%

SMILES: Cc1cnc(-c2ccc(-c3ccc(NC(=O)Nc4c(F)cc(F)cc4F)cc3F)c3c2C(=O)NC3)[nH]1 [luxeptinib, Luxeptinib]
IC50 ([6]; FLT3-ITD, recombinant kinase with ATP concentration at the Km): 0.8 nM
fold lower inhibitory concentration for recombinant FLT-ITD than WT FLT3 ([6]; recombinant kinases): 10 fold
IC50 [7]: 139 nM
IC50 [8]: > 1000 nM
Kd [9]: 3.1 nM
Kd [10]: 6.4 nM
Kd [11]: 16 nM
IC50 [12]: 0.045 nM
IC50 [13]: 0.395 nM
IC50 [14]: 2970 nM
IC50 [15]: 4690 nM
fold more potent than quizartinib ([1]; FLT3-ITD in the Ba/F3 system): 4 fold
IC50 [1]: 1 ± 0.2 nM
IC50 [2]: 6 ± 0.4 nM
IC50 [3]: 22 ± 9 nM
IC50 [4]: 9 ± 1 nM
IC50 [16]: 94.5 nM
IC50 [17]: < 200 nM
mice with tumor growth completely suppressed out to 120 days ([18]; 300 mg/kg twice a day, oral gavage, 28 days): 10 of 11
weight loss or clinically apparent adverse events ([18]; doses up to 300 mg/kg twice a day, mice): No weight loss or clinically apparent adverse events
Inhibition of tumor growth ([18]; lowest dose of 20 mg/kg/day, oral, 28 days): apparent
response of regrown tumors to second 28-day treatment ([18]; re-treatment at 300 mg/kg twice a day, 100 and 300 mg/kg groups): All tumors that regrew in these two groups responded
hematologic, cardiovascular or other organ toxicities [19]: No hematologic, cardiovascular or other organ toxicities were observed
inhibition of hERG potassium ion channel [20]: did not inhibit
effect on QTc or any other parameter of heart function [21]: no effect
involvement of CYP3A4 in metabolism [22]: involved in the metabolism
involvement of CYP3A5 in metabolism [23]: involved in the metabolism
concentration inducing apoptosis (PARP cleavage) [24]: ≤ 5 nmol/L
phosphorylation of FLT3 [25]: potently reduces the phosphorylation
phosphorylation of downstream STAT5 [26]: reduces the phosphorylation
phosphorylation of downstream ERK1/2 [27]: reduces the phosphorylation
tolerability in phase I trial [28]: generally well tolerated
inhibition of FLT3 in a plasma inhibition assay [29]: almost complete inhibition
